Compound activity: PubChem, several laboratories
Hits are enriched below; roughly 2.1% of the tested compounds scored in any of these assays.
HTR2A ag: agonists of mouse serotonin 5-HT2A receptor (HTR2A) | 360,000 compounds, 0.66% hits | AID 624169 | activation, % at 7.6 µM | CHO-K1 mHTR2A beta-arrestin complementation, luminescence; percent of 30 µM serotonin response;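 active = activation above a run cutoff, the mean activation of all tested compounds plus 3 SD, cut at about 14% in these data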;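 also: 0% = plate median of compound wells and 100% = 30 µM serotonin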
Target sequence (P35363 whole entry, looked up): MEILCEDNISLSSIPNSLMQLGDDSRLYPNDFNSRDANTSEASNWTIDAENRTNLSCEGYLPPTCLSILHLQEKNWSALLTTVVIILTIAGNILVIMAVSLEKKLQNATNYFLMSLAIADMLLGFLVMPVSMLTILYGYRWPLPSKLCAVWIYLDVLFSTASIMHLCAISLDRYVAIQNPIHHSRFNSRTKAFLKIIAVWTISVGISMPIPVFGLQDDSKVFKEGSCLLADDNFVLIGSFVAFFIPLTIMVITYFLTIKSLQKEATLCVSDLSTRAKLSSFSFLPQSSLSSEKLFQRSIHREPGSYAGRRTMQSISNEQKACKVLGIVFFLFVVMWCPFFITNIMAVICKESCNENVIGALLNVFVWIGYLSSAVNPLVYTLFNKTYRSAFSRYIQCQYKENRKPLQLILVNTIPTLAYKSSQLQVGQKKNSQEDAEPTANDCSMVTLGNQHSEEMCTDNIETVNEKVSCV
CXCR6 block: blocks human CXCR6 beta-arrestin recruitment | O00574 | CHO-K1 PathHunter CXCR6 beta-arrestin, luminescence | inhibition, % at 20 µM | 360,000 compounds, 0.36% hits; in the data active = inhibition above about 34%, passing the limit was not always enough;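 also: antagonist mode with CXCL16 agonist at 10 nM final; 0% = 10 nM CXCL16 with DMSO and 100% = unstimulated wells without agonist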
APJ ag: APJ receptor agonism | activation, % at 20 µM | 330,000 compounds, 0.11% hits | P35414 | CHO-K1 APJ PathHunter beta-arrestin, luminescence; 0% DMSO wells, 100% apelin | AID 2520;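 active = activation more than six SD over the plate average, tested at 20 µM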;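 also: 0% = DMSO alone and 100% = apelin-13 at 10 nM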
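Assay system: CHO-K1 APJ beta-arrestin complementation cell line / Compound: single test compound dose, 20 µM final, 1% DMSO / Times: overnight seeding, 90 min compound at 25 °C, 1 h detection / Technique: beta-gal luminescence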
APJ antag: antagonists of human APJ apelin receptor; inhibition, % at 20 µM; CHO-K1 APJ beta-arrestin complementation, luminescence; 330,000 compounds, 0.32% hits; P35414;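 active = inhibition above about 40% at 20 µM, limit read from the data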;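 also: cells challenged with 10 nM apelin-13 agonist together with compound; plate controls were apelin-13 plus DMSO wells for no effect and DMSO wells lacking apelin-13 for full effect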
EBI2 block: EBI2 (human) antagonism. EBI2 beta-arrestin recruitment, luminescence, 7a,25-OHC stimulated. inhibition, % at 5 µM. 360,000 compounds, 0.81% hits. AID 651636; in the data active = inhibition above about 38%;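 also: enzyme fragment complementation signal reports receptor beta-arrestin coupling in cells; 0% = agonist plus DMSO wells and 100% = wells without agonist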
CCR6 antag: blocks CCL20-driven beta-arrestin recruitment at human CCR6; AID 493098; inhibition, % at 20 µM; CHO-K1 CCR6 PathHunter beta-arrestin, luminescence, CCL20-stimulated; P51684; 340,000 compounds, 0.49% hits;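 active = compounds whose inhibition of the agonist-driven luminescence signal at 20 µM reaches about 50%, limit read from the data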;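 also: cells stimulated with CCL20 at 14 nM final; plate controls were DMSO with CCL20 for no effect and DMSO without agonist for full effect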
EBI2 conf: EBI2 (human) antagonism, single concentration confirmation | shares compounds with EBI2 block | EBI2 beta-arrestin luminescence, 7a,25-OHC antagonism | inhibition, % at 5 µM | 2,400 compounds, 29% hits;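 active = inhibition of at least 50%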
EBI2 agonist: EBI2 agonism counter-screen; shares compounds with EBI2 block; EBI2-expressing cells, agonist mode, luminescence, 60 min; 0% vehicle, 100% 7α,25-dihydroxycholesterol control; activation, % at 5 µM; 2,400 tested, under 10 active; AID 652000;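 active = activation of at least 50%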
bGal cs: inhibits E. coli beta-galactosidase, counter-screen for EBI2 antagonists; shares compounds with EBI2 block; purified beta-galactosidase, luminescent Galacton Star, 15 min; inhibition, % at 5 µM; 2,400 compounds, 1% hits;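 active = replicate-average signal at least 3 plate SD below neutral wells, shown as high inhibition, flagging enzyme-inhibiting false positives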;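 also: 0% = DMSO wells with enzyme and 100% = wells lacking enzyme; higher means stronger loss of beta-gal luminescence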
Starred values were filed as active, the others as inactive; x = no result given.

SMILES	HTR2A ag	CXCR6 block	APJ ag	APJ antag	EBI2 block	CCR6 antag	EBI2 conf	EBI2 agonist	bGal cs
CC(C(=O)Nc1ccc(S(=O)(=O)N2CCOCC2)cc1)N(c1ccccc1)S(C)(=O)=O (stereo not given)	-2	-21	-1	-10	-7	0	x	x	x
CSc1cc(-c2ccc(Cl)cc2)c(C(=O)NC(C)C)s1	5	9	2	-3	47*	7	34	1	-1
CCOC(=O)C1CCN(C(=O)c2cc3ccc(OC)cc3[nH]2)CC1	1	-7	-3	2	38*	-3	25	1	7
Brc1ccc(OCc2nnnn2-c2ccccc2)cc1	-4	-9	0	2	80*	-1	64*	0	-13
OC(COc1ccc(Br)cc1)CN1CCC(Cc2ccccc2)CC1 (stereo not given)	-9	-5	-1	4	61*	3	46	2	-1
N#CCCn1cc(/C=C(\C#N)c2nc3ccccc3s2)c(-c2ccc(F)cc2)n1	0	20	-5	0	46*	16	34	-1	-19
Cc1cccc(NC(=S)NNC(=O)c2cccc([N+](=O)[O-])c2)c1	5	17	-5	27	-7	18	x	x	x
O=[N+]([O-])c1ccc(NN=Cc2cccc([N+](=O)[O-])c2)cc1	-3	-2	x	x	-13	14	x	x	x
N/C(=N\OC(=O)c1ccc(Cl)c(Cl)c1)c1ccccn1	2	-15	10	-103	-19	-20	x	x	x
COc1ccc(S(=O)(=O)NC(C)C(=O)Nc2ccc3c(c2)OCO3)cc1OC (stereo not given)	-2	-3	-1	7	-5	8	x	x	x
CN(c1ccc(C(=O)Nc2ccc(Cl)cn2)cc1)S(=O)(=O)c1ccccc1	-1	-1	-2	0	50*	16	56*	0	4
CCc1nc2ccc(C(=O)NCCOc3ccc(OC)cc3)cn2c1N(C)CCCc1ccccc1	-2	16	x	x	58*	x	43	-1	-8
CCOC(=O)N1CCN(C(=O)c2cc3sccc3n2C)CC1	7	6	-2	-10	7	6	x	x	x
C[C@@H]1CN([C@H](C)CO)C(=O)CCCn2nncc2CO[C@@H]1CN(C)S(=O)(=O)c1cccc(F)c1	3	4	x	x	56*	x	27	0	5
Cc1cc(C(=O)NCC(=O)OCC(=O)N(C2CCCCC2)C2CCCCC2)ccc1[N+](=O)[O-]	-4	-2	-3	8	81*	11	47	-1	-8
Oc1ccc(N=Nc2ccc3c(c2)OCCO3)c(O)c1	-6	25	-4	12	6	39	x	x	x
N#C/C(=C\c1cn(-c2ccccc2)nc1-c1cc2ccccc2o1)c1nc2ccccc2[nH]1	3	-3	-2	6	9	19	x	x	x
O=C(c1ccc2c(c1)OCO2)N1CCN(S(=O)(=O)c2ccc(Br)cc2Cl)CC1	-6	2	0	-5	52*	8	24	-2	-7
COc1ccc(N2CCN(C(=O)c3cc4c(C)nc5ccccc5c4o3)CC2)cc1	7	1	-2	9	54*	2	43	1	8
O=C(/C=C/c1ccc(Br)cc1)NCc1cccs1	-2	-1	1	-19	65*	13	48	0	4
Cc1ccccc1NC(=S)NC(=O)c1cncc(Br)c1	-1	25	-6	24	-16	50	x	x	x
CC(Sc1ccc(Cl)cc1)C(=O)Nc1ccc2c(c1)OCO2 (stereo not given)	-4	-13	-4	14	12	1	x	x	x
